We go through eleven compounds from ChEMBL document CHEMBL2406971, “Optimization of Arylamides as Novel, Potent and Brain-penetrant Antiprion Lead Compounds” (ACS Med Chem Lett, 2013).

Data set [1] relates to Plasma. As to the kind of experiment: Cmax in CD-1 mouse plasma at 10 mg/kg, po after 6 hrs by LC/MS analysis. In kind it is ADME, organism-based. On the set-up: dose 10 mg/kg, route oral. Conditions: in vivo.
Data set [2] has as its system Liver. Nature of the data set: Half life in mouse liver microsomes at 1 uM by LC/MS/MS analysis. In kind it is ADME, Microsome. (In general: Liver microsomes are vesicles of endoplasmic reticulum, rich in cytochrome P450 enzymes.)
Data set [3] has as its system Brain. Nature of the data set: Cmax in CD-1 mouse brain at 10 mg/kg, po after 6 hrs by LC/MS analysis. Conditions: in vivo. In kind it is ADME, organism-based. On the set-up: dose 10 mg/kg, route oral.
Data set [4] can be described thus: Cytotoxicity against mouse ScN2a-cl3 cells after 5 days by calcein-AM assay. In kind it is cell-based, N2a-cl3. Conditions: read-out: LD50. Put shortly: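 Run alongside every EC50 measurement. Toxicity toward ScN2a-cl3 cells scored with the fluorescent probe calcein-AM.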
Data set [5] can be described thus: AUC (0 to 6 hrs) in CD-1 mouse plasma at 10 mg/kg, po by LC/MS analysis. The class given is ADME, organism-based. More on the design: time < 6 hr, dose 10 mg/kg, route oral.
A short description of data set [6]: AUC (0 to 6 hrs) in CD-1 mouse brain at 10 mg/kg, po by LC/MS analysis. The class given is ADME, organism-based. More on the design: time < 6 hr, dose 10 mg/kg, route oral.
Data set [7] in a line: Ratio of drug level in brain to plasma in CD-1 mouse at 10 mg/kg, po. In kind it is ADME, organism-based. More on the design: dose 10 mg/kg, route oral. Conditions: brain and plasma, read-out: BPR.

Where only a bound is given, the exact number is not on record here.

`CCN1CCN(c2ccc(NC(=O)c3ccc(-c4ccccn4)cc3)cc2)CC1`: the Cmax (as a rule, the peak of the concentration-time curve) was determined as 280 nM in data set [1] and 6.23 µM in data set [3]. In data set [2], this compound returned a t1/2 of 27 min. In data set [4], the CC50 at 120 h is over 10 µM. In addition, the AUC(0-t) – broadly, exposure summed from dosing to a finite time, without extrapolation to infinity – at 6 h in data set [5] was 1.05 µM·h; in data set [6] it was 24.2 µM·h.
As to `CCN1CCN(c2ccc(NC(=O)c3ccc(-c4cccnc4)cc3)cc2)CC1`, the figures for the Cmax in data set [1] and in data set [3] were 210 nM and 1.44 µM, respectively. The t1/2 in data set [2] is recorded as 29.2 min. Further, in data set [4], the CC50 at 120 h is over 10 µM. Also, the AUC(0-t) at 6 h in data set [5] is 0.25 µM·h; in data set [6], 3.32 µM·h.
Consider `CCN1CCN(c2ccc(NC(=O)c3ccc(-c4ccncc4)cc3)cc2)CC1`, for which the CC50 at 120 h in data set [4] was over 10 µM.
As to `CC(C)N1CCN(c2ccc(NC(=O)c3ccc(-c4ccccn4)cc3)cc2)CC1`, the Cmax amounted to 320 nM in data set [1] and 0.09 µM in data set [3]. Further, in data set [4], the CC50 at 120 h is over 10 µM. In addition, the AUC(0-t) at 6 h in data set [5] was 1.2 µM·h; in data set [6], 0.28 µM·h.
Regarding `CC(C)N1CCN(c2ccc(NC(=O)c3ccc(-c4ccccn4)cc3)nc2)CC1`, the results for the Cmax in data set [1] and in data set [3] were 340 nM and 6 µM, respectively. Besides, the CC50 at 120 h in data set [4] was over 10 µM. Further, the AUC(0-t) at 6 h was determined as 1.26 µM·h in data set [5] and 22.3 µM·h in data set [6].
On to `CC(C)N1CCN(c2ccc(NC(=O)c3ccc(-c4ccccn4)cc3)cn2)CC1`, for which the CC50 at 120 h in data set [4] was over 10 µM.
As for `CC(C)N1CCN(c2ccc(NC(=O)c3ccc(-c4ccccn4)cc3)c(F)c2)CC1`, the highest concentration (Cmax) in data set [1] was determined as 650 nM; in data set [3], 17.3 µM. The CC50 at 120 h in data set [4] is over 10 µM. Also, the results for the AUC(0-t) at 6 h in data set [5] and in data set [6] were 1.46 µM·h and 39.8 µM·h, respectively.
The like results for `CC(C)N1CCN(c2ccc(NC(=O)c3ccc(-c4ccccn4)cc3)cc2F)CC1` were, in that order, 460 nM, 6.75 µM, over 10 µM, 2.28 µM·h and 28.7 µM·h.
In the case of `CN1CCN(c2ccc(NC(=O)c3ccc(-c4ccccc4)cc3)cc2)CC1`, in data set [4], the CC50 at 120 h was over 5 µM.
Turning to `CCN1CCN(c2ccc(NC(=O)c3ccc(-c4ccccc4)cc3)cc2)CC1`, the highest concentration (Cmax) in data set [1] was 370 nM; in data set [3], 7.95 µM. Moreover, the results for the AUC(0-t) at 6 h in data set [5] and in data set [6] were 1.09 µM·h and 25.4 µM·h, respectively. Moreover, the Kp in data set [7] is at most 10.
With `CC(C)N1CCN(c2ccc(NC(=O)c3ccc(-c4ccccc4)cc3)cc2)CC1`, the Cmax is 270 nM in data set [1] and 2.52 µM in data set [3]. Moreover, in data set [4], the CC50 at 120 h was over 10 µM. The AUC(0-t) at 6 h in data set [5] is 0.97 µM·h; in data set [6] it was 7.48 µM·h. Besides, the Kp in data set [7] is at most 10.
